Data set [1] concerns SH-SY5Y. Briefly: Protection against H2O2-induced oxidative stress in human SH-SY5Y cells assessed as increase in SOD activity preincubated for 6 hrs followed by H2O2 addition and measured after 24 hrs by xanthine oxidase method. In kind it is functional, cell-based. Put shortly:
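Cellular SOD activity (units) and MDA content (μmol/g) measured in SH-SY5Y after pretreatment (1, 10 μM) and 600 μM H₂O₂. Mean ± S.E.M. of three independent experiments.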

Data set [2] concerns SH-SY5Y. Kind of data set: Protection against H2O2-induced apoptosis in human SH-SY5Y cells assessed as improvement in nuclear fragmentation at 1 to 10 uM preincubated for 6 hrs followed by H2O2 addition and measured after 24 hrs by Hoechst 33342 staining based inverted microscopic analysis. In kind it is functional, cell-based. Put shortly:
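Hoechst 33342 nuclear staining after pretreatment and 600 μM H₂O₂. Nuclear fragmentation and DNA condensation were scored visually.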

Data set [3] deals with SH-SY5Y. Briefly: Protection against H2O2-induced apoptosis in human SH-SY5Y cells assessed as viable cells at 1 uM preincubated for 6 hrs followed by H2O2 addition and measured after 24 hrs by Annexin V-FITC/propidium iodide staining based flow cytometry (reference value: 12.4%). In kind it is functional. The note with it: read-out: Activity. On the technique in general: In flow cytometry, cells or beads pass a laser one at a time.

The test system of data set [4] is SH-SY5Y. Kind of data set: Protection against H2O2-induced apoptosis in human SH-SY5Y cells assessed as early apoptotic cells at 10 uM preincubated for 6 hrs followed by H2O2 addition and measured after 24 hrs by Annexin V-FITC/propidium iodide staining based flow cytometry (reference value: 6.6%). In kind it is functional.
The subject of data set [5] is SH-SY5Y. Kind of data set: Protection against H2O2-induced apoptosis in human SH-SY5Y cells assessed as decrease in ratio of Bax/Bcl2 expression preincubated for 6 hrs followed by H2O2 addition and measured after 24 hrs by Western blot analysis. It is filed as functional, cell-based. Summed up: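 Western blot of Bax, Bcl-2 and cleaved caspase-3 in SH-SY5Y after pretreatment (1, 10 μM) and 600 μM H₂O₂. β-actin internal standard; Bax/Bcl-2 ratio from densitometry. Mean ± S.E.M., three independent experiments.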
A general note: A western blot detects proteins with antibodies after separation by electrophoresis.

The subject of data set [6] is Mus musculus. Kind of data set: Anti-parkinson's activity in MPTP-induced C57Bl/6 mouse model of Parkinson's disease assessed as restoration of motor ability by measuring increase in time spent on rota-rod at 10 to 20 mg/kg, ig pretreated for 10 days followed by MPTP challenge measured 4 to 72 hrs post MPTP addition for 3 mins by rota rod test. In kind it is functional, organism-based. Summed up:
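MPTP-intoxicated mice given 1 orally at 10 or 20 mg/kg. Time retained on a rotating rod recorded 4, 24, 48 and 72 h after MPTP. Mean ± S.D., n = 6 mice/group.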
(Falling from the rotarod earlier than controls is read as motor impairment.)

The subject of data set [7] is Mus musculus. Kind of data set: Anti-parkinson's activity in MPTP-induced C57Bl/6 mouse model of Parkinson's disease assessed as increase in tyrosine hydroxylase expression in striatum at 10 to 20 mg/kg, ig pretreated for 10 days followed by MPTP challenge measured 10 days post MPTP addition by DAB staining based immunohistochemistry method. It is filed as functional, organism-based. Put shortly:
(§1)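 Tissue taken 10 days after MPTP injection from mice dosed orally with 1 (10 or 20 mg/kg). TH in SNpc and striatum by western blot, and by DAB immunostaining. Three of the mice per group analysed. Mean ± S.D., n = 6 mice/group.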

The test system of data set [8] is Mus musculus. Kind of data set: Anti-parkinson's activity in MPTP-induced C57Bl/6 mouse model of Parkinson's disease assessed as increase in tyrosine hydroxylase expression in substantia nigra at 10 to 20 mg/kg, ig pretreated for 10 days followed by MPTP challenge measured 10 days post MPTP addition by Western blot analysis. It is filed as functional, organism-based. Summed up: as §1

In data set [9] the test system is Mus musculus. Kind of data set: Anti-parkinson's activity in MPTP-induced C57Bl/6 mouse model of Parkinson's disease assessed as reduction in MDA level in striatum administered intragastrically pretreated for 10 days followed by MPTP challenge measured 10 days post MPTP addition by thiobarbituric acid method. In kind it is functional, organism-based. Put shortly: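 Striatum and SNpc from MPTP-treated mice dosed orally with 1 at 10 or 20 mg/kg. MDA level and SOD activity measured. Mean ± S.D., n = 6 mice/group.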

Data set [10] is described as follows: Half life in Sprague-Dawley rat at 25 mg/kg, po by LC-MS/MS analysis. The following applies: in vivo. In kind it is ADME, organism-based. Put shortly: (§2)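 Male Sprague–Dawley rats dosed with 1 at 5 mg/kg i.v. (vehicle 5% DMSO, 2% F68, 93% saline) or 25 mg/kg p.o. (0.5% methylcellulose with 1% Tween 80). Orbital blood sampled at 0.083–24 h, 12 time points. Plasma PK parameters derived. Mean ± SD, n = 3.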

Data set [11] can be described thus: Tmax in Sprague-Dawley rat at 25 mg/kg, po by LC-MS/MS analysis. In kind it is ADME, organism-based. The following applies: in vivo. Summed up: (§3)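 Male Sprague–Dawley rats (n = 3) dosed i.v. 5 mg/kg (5% DMSO, 2% F68, 93% saline) or p.o. 25 mg/kg (0.5% methylcellulose, 1% Tween 80). Orbital blood at 0.083–24 h (12 points). Plasma concentration–time profiles gave Cl, Vdss, AUC, T1/2, Tmax, Cmax, MRT and absolute F.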

Data set [12] in a line: Cmax in Sprague-Dawley rat at 25 mg/kg, po by LC-MS/MS analysis. In kind it is ADME, organism-based. The note with it: in vivo. More on the design: dose 25 mg/kg, route oral. Summed up: as §2
The nature of data set [13]: Oral bioavailability in Sprague-Dawley rat at 25 mg/kg by LC-MS/MS analysis. It is filed as ADME, organism-based. The note with it: in vivo. Put shortly: as §3
Data set [14] is described as follows: Volume of distribution at steady state in Sprague-Dawley rat at 5 mg/kg, iv by LC-MS/MS analysis. It is filed as ADME, organism-based. The following applies: in vivo, read-out: Vdss. Summed up: as §3
Data set [15] is described as follows: Activation of PI3K/Akt/mTOR signaling in human SH-SY5Y cells assessed as up regulation of HO-1 expression at 1 uM after 24 hrs by Western blot analysis relative to control. It is filed as cell-based. Summed up:
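HO-1 western blot in SH-SY5Y cells incubated 24 h with 1 at 0.1, 1 or 10 μM, without H₂O₂. Band densitometry expressed as % of control. Mean ± S.E.M. from three independent experiments.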

A short description of data set [16]: Activation of PI3K/Akt/mTOR signaling in human SH-SY5Y cells assessed as up regulation of H2O2-induced HO-1 expression at 10 uM preincubated for 6 hrs followed by H2O2 addition and after 24 hrs in presence of MEK1/2 inhibitor U0126 by Western blot analysis. In kind it is cell-based. Put shortly:
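SH-SY5Y cells preincubated 1 h with one inhibitor: SB203580 10 μM, LY294002 5 μM, U0126 10 μM, SP600125 5 μM or rapamycin 100 nM. Then 1 (10 μM) for 6 h, then 600 μM H₂O₂. HO-1 measured by western blot and densitometry. Mean ± S.E.M., three independent experiments.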

Data set [17] has as its system SH-SY5Y. Kind of data set: Neuroprotection against H2O2-induced cell death in human SH-SY5Y cells assessed as cell viability at 10 uM preincubated for 6 hrs followed by H2O2 addition and measured after 24 hrs in presence of PI3K/Akt/mTOR inhibitor LY294002 by MTT assay relative to control. In kind it is functional. The following applies: read-out: Activity. Put shortly:
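SH-SY5Y cells preincubated 1 h with LY294002 (5 μM) or rapamycin (100 nM). Then 1 (10 μM) for 6 h, then 600 μM H₂O₂. Viability by MTT. Mean ± S.E.M., three independent experiments.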

For data set [18], the system named is SH-SY5Y. Kind of data set: Cytotoxicity against non-stimulated human SH-SY5Y cells assessed as effect on cell viability at 1 to 100 uM measured after 24 hrs by MTT assay.

Activity calls are given as the source filed them. The rule behind the calls is not given here.

Take `COC(=O)[C@H](Cc1ccccc1)NC(=O)/C=C/c1ccc(O)c(O)c1` [N-CAFFEOYL-PHENYLALANINE METHYL ESTER]: the Activity entry in data set [1] is “Dose-dependent effect”; in data set [4], 4.5%; in data set [5], “Dose-dependent effect”; in [9] it was “Dose-dependent effect”; in [15] it was 155%; in data set [18], “Non-Toxic”. Besides, the outcome in data set [2], in data set [6], in [7], in data set [8] and in data set [16] was Active. For the same compound, the viability at 1 µM in [3] came out at 72%. Further, the half-life in data set [10] is 2.7 h. Besides, the Tmax in data set [11] came out at 2 h. The Cmax in [12] came to 808 ng/mL. This compound returned a bioavailability in data set [13] of 15.2%. Further, the Vd in [14] was determined as 2.25 L/kg. The viability at 10 µM in data set [17] is 60.5%.

For orientation: half-life means the time in which the quantity being followed falls by half. A word on the Tmax: it is the time at which the peak concentration occurs. What is called Cmax is the peak of the concentration-time curve. As usually defined, the bioavailability is the share of a dose that reaches the circulation, judged against a reference dose that is usually intravenous. Lower therefore signals little systemic uptake.

The record behind these values is ChEMBL document CHEMBL4308887, “Synthesis and biological evaluation of clovamide analogues with catechol functionality as potent Parkinson's disease agents in vitro and in vivo” (Bioorg Med Chem Lett, 2019).
